Assay [1] has as its target Proto-oncogene tyrosine-protein kinase Src (Homo sapiens) (UniProt P12931). The assay can be described thus: Inhibition of C-terminal His-tagged human recombinant SRC expressed in baculovirus expression system at 100 nM by Z'-LYTE assay. The essentials: (§1)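 Z'-LYTE FRET kinase panel; phosphorylation of a reference peptide measured with ATP at each enzyme's Km. Compounds tested in 1% DMSO at 0.1 and/or 1 μM. Values are means of two independent experiments with standard deviations.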

Assay [2] addresses Cyclin-dependent kinase 5 (Homo sapiens) (UniProt Q00535). The experiment in a line: Inhibition of GST/His-tagged human full length recombinant CDK5 expressed in baculovirus expression system at 100 nM by Z'-LYTE assay. In outline: as §1
In assay [3] the test system is BaF3. The assay can be described thus: Cytotoxicity against mouse BaF3 cells harboring EGFR del19/T790M/C797S triple mutant assessed as inhibition of cell proliferation measured after 72 hrs by MTS assay. It is filed as functional, cell-based. The essentials:
(§2)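 Ba/F3 cells carrying the respective EGFR triple mutant, grown in RPMI-1640 with 2 mM glutamine and 10% FBS at 37°C, 5% CO2. Seeded 20000 cells/well and treated the same day with increasing concentrations (DMSO ≤0.1% final). Viability read by MTS after 72 h, expressed as % inhibition versus untreated controls; at least three independent experiments.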
For orientation: Formazan colour is commonly taken as a measure of viable cells.

Assay [4] has as its target Cyclin-dependent kinase 2 (Homo sapiens) (UniProt P24941). The assay can be described thus: Inhibition of human recombinant CDK2 at 100 nM by Z'-LYTE assay. In outline: as §1
Assay [5] addresses Tyrosine-protein kinase Blk (Homo sapiens) (UniProt P51451). The assay can be described thus: Inhibition of His-tagged human full length recombinant BLK expressed in baculovirus expression system at 100 nM by Z'-LYTE assay. In outline: as §1
The target of assay [6] is T1, Aurora kinase A (Homo sapiens) (UniProt O14965).
T1 sequence (whole entry): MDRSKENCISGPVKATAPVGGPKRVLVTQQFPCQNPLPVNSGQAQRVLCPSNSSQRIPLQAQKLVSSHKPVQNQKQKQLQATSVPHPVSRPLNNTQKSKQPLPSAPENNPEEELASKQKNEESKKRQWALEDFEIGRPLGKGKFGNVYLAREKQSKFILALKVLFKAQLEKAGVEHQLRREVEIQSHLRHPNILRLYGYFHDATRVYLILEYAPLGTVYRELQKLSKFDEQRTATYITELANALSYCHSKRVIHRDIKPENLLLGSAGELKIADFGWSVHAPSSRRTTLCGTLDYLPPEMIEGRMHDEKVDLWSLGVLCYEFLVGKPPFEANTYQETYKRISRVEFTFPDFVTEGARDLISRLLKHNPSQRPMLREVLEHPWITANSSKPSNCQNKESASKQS
The assay can be described thus: Inhibition of His-tagged human full length recombinant AURKA expressed in baculovirus expression system at 100 nM by Z'-LYTE assay. In outline: as §1

In assay [7] the target is T2, Epidermal growth factor receptor (Homo sapiens, UniProt P00533, C797S/L858R/T790M). The experiment in a line: Inhibition of EGFR L858R/T790M/C797S triple mutant (unknown origin) using fluoresceine-labelled poly-GT peptide as substrate incubated for 1 hr by TR-FRET assay. On the technique in general: Time-resolved FRET reads energy transfer from a long-lived donor to a nearby acceptor.

Assay [8] has as its system Epidermal growth factor receptor (Homo sapiens), P00533 [L858R,T790M,C797S]. The experiment in a line: Ratio of IC50 for EGFR L858R/T790M/C797S triple mutant (unknown origin) using fluoresceine-labelled poly-GT peptide as substrate incubated for 1 hr to IC50 for EGFR L858R/T790M/C797S triple mutant (unknown origin) using fluoresceine-labelled poly-GT peptide as substrate preincubated with enzyme for 3 hrs followed by substrate and ATP addition.

Assay [9] concerns the target AMP-activated protein kinase, AMPK (Homo sapiens) (UniProt P54646+O43741+P54619+Q9UGJ0+Q9Y478+Q13131+Q9UGI9). The experiment in a line: Inhibition of human recombinant AMPK at 100 nM by Z'-LYTE assay. It is filed as protein-complex assay. In outline: as §1
For assay [10], the target named is RAC-beta serine/threonine-protein kinase (Homo sapiens) (UniProt P31751). The experiment in a line: Inhibition of His-tagged full length human recombinant AKT2 expressed in baculovirus expression system at 100 nM by Z'-LYTE assay. The essentials:
as §1

Assay [11] concerns the target Tyrosine-protein kinase Lck (Homo sapiens) (UniProt P06239). The experiment in a line: Inhibition of human recombinant LCK at 100 nM by Z'-LYTE assay. In outline:
as §1

The subject of assay [12] is Epidermal growth factor receptor (Homo sapiens), P00533 [L858R,T790M,C797S]. The assay can be described thus: Irreversible inhibiton of EGFR L858R/T790M/C797S triple mutant (unknown origin) assessed as residual enzyme activity using fluoresceine-labelled poly-GT peptide as substrate preincubated with enzyme for 3 hrs at 10XIC50 followed by 100-fold dilution and measured after 30 mins by rapid dilution assay based TR-FRET analysis. The settings on record: time 210.0 min. The essentials:
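It was then diluted 100-fold into Kinase Buffer A containing poly-GT substrate and 9 μM ATP. After 30 min, EDTA quench plus Eu-PY20 were added for 30 min before TR-FRET. Activity is given as % of no-inhibitor control; n = 5.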

In assay [13] the target is T2, Epidermal growth factor receptor. The assay can be described thus: Inhibition of EGFR L858R/T790M/C797S triple mutant (unknown origin) using fluoresceine-labelled poly-GT peptide as substrate preincubated with enzyme for 3 hrs followed by substrate and ATP addition by TR-FRET assay.
In assay [14] the test system is BaF3. The assay can be described thus: Cytotoxicity against mouse BaF3 cells harboring EGFR L858R/T790M/C797S triple mutant assessed as inhibition of cell proliferation measured after 72 hrs by MTS assay. It is filed as functional, cell-based. The essentials: as §2
The target of assay [15] is T3, Inhibitor of nuclear factor kappa-B kinase subunit beta (Homo sapiens) (UniProt O14920).
T3 sequence (whole entry): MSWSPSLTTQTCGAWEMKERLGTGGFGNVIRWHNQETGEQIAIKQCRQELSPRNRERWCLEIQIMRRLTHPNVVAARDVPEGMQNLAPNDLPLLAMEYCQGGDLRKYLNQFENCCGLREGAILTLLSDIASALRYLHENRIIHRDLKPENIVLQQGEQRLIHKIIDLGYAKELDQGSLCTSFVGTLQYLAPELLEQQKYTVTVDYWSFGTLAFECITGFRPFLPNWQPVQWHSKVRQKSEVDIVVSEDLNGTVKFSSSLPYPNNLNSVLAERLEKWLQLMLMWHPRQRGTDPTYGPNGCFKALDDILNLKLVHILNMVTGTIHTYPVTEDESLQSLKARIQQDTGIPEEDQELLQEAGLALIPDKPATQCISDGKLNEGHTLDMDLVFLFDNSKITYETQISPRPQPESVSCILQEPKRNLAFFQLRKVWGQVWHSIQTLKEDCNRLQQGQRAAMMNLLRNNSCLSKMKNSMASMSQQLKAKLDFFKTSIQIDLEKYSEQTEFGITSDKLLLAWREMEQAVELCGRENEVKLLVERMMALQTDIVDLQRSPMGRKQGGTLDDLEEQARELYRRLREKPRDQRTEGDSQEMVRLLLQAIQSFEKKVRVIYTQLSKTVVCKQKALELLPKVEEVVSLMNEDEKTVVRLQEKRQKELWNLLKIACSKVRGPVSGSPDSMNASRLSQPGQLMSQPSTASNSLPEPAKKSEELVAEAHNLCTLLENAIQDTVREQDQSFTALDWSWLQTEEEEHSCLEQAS
The experiment in a line: Inhibition of GST-tagged human full length recombinant IKKbeta expressed in baculovirus expression system at 1 uM by Z'-LYTE assay. The essentials: as §1

SMILES strings stand for the structures. Active and inactive are the calls of the source. The rule behind the calls is not given here. Some results are limits rather than exact numbers.

Cyclin-dependent kinase 5 (Homo sapiens), sequence (Q00535 whole entry, looked up): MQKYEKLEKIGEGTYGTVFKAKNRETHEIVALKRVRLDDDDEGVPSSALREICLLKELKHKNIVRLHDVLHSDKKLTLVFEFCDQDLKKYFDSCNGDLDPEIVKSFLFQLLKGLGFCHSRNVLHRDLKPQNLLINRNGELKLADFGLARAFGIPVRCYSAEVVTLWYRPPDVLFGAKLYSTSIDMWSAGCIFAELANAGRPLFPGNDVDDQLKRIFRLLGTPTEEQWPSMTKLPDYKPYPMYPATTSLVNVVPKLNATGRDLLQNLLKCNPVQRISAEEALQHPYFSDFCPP
Tyrosine-protein kinase Blk (Homo sapiens), sequence (P51451 2-505 limits assumed): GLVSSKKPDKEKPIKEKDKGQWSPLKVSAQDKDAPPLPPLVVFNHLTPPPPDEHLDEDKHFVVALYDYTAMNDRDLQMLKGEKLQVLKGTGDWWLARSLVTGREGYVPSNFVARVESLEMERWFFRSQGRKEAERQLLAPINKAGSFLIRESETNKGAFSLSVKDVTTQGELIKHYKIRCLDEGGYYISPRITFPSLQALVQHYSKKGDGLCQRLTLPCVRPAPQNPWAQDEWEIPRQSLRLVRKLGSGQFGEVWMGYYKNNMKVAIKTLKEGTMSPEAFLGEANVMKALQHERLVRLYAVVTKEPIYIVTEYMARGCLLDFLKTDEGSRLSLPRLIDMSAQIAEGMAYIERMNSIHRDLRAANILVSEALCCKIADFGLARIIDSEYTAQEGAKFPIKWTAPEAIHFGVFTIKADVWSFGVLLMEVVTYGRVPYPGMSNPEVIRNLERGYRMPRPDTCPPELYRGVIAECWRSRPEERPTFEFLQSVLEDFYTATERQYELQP
RAC-beta serine/threonine-protein kinase (Homo sapiens), sequence (P31751 whole entry): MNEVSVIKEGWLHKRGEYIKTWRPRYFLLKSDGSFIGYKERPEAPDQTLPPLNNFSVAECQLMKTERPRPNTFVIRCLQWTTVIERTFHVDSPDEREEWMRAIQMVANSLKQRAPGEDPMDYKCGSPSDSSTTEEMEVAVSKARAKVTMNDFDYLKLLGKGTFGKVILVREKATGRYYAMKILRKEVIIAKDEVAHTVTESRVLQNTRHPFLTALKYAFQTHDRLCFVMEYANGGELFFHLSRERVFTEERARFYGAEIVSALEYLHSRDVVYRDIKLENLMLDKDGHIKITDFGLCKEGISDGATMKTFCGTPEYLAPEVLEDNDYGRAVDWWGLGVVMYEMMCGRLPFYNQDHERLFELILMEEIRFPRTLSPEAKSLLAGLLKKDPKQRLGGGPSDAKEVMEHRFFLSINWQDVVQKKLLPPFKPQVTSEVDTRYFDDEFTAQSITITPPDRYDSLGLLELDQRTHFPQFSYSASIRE
Tyrosine-protein kinase Lck (Homo sapiens), sequence (P06239 2-509 limits assumed): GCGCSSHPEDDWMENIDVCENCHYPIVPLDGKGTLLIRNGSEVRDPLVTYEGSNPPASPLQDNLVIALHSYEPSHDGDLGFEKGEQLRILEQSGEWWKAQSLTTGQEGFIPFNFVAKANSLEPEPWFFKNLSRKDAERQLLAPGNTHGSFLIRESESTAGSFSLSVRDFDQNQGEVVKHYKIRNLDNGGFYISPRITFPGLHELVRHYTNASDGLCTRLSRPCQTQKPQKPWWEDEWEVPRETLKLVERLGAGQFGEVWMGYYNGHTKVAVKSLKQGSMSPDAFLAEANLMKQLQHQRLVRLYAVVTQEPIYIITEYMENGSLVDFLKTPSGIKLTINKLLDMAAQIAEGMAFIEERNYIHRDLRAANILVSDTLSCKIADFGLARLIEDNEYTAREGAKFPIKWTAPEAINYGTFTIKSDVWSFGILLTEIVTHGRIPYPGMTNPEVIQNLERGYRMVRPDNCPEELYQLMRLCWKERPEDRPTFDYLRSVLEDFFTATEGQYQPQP
Proto-oncogene tyrosine-protein kinase Src (Homo sapiens), sequence (P12931 2-536 limits assumed): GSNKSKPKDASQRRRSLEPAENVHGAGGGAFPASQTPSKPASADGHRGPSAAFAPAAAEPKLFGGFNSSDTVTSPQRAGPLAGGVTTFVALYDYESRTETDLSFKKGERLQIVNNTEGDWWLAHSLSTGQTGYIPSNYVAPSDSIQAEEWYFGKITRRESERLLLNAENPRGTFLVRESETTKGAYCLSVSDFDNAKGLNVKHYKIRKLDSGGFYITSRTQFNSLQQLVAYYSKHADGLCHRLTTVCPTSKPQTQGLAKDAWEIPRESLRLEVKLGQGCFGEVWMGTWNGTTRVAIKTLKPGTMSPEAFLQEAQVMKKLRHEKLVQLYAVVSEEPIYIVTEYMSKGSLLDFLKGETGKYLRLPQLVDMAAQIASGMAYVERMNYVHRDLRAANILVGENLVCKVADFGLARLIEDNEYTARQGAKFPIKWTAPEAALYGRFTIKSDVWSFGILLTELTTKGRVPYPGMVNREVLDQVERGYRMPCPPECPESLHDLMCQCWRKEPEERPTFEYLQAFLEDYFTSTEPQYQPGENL

As usually defined, the inhibition is the percentage by which the read-out fell short of the control. In general, IC50 refers to the point on the concentration scale where inhibition reaches its midpoint. For the molecule `C#CCNC(=O)c1cc(Nc2cc(C3CC3)[nH]n2)nc(N2CCN(Cc3ccc(S(=O)(=O)F)cc3)CC2)n1`, the inhibition result in assay [1], in [2], in [4], in assay [5], in [6] and in assay [9] was “Active” in each case. For the same molecule, the inhibition result in [10] and in [11] was “Active” each time. Besides, the outcome in the assay on BaF3 [3] and with BaF3 [14] was Active. The IC50 was found to be 244 nM in assay [7] and 6 nM in assay [13]. The Ratio IC50 in [8] amounted to 40. Moreover, the Activity in assay [12] was below 25%.
Consider `COc1cc(N2CCN(C(C)=O)CC2)ccc1Nc1ncc(Cl)c(Nc2ccc(NCc3ccc(S(=O)(=O)F)cc3)cc2)n1`, for which the inhibition result in [1], in [2], in [4], in assay [5], in assay [9] and in assay [10] was “inactive” throughout. The inhibition result in [11] was “inactive”. Moreover, the result in the assay on BaF3 [3] was inactive. In addition, the inhibition in assay [6] is 30%; in assay [15], below 25%. Further, the half-maximal inhibitory concentration (IC50) in assay [7] amounted to 110 nM; in [13] it was 1.5 nM; with BaF3 [14] (BaF3, 72 h) it was 500 nM. Also, the Ratio IC50 in assay [8] is 70. In assay [12], the Activity is below 25%.

Values taken from ChEMBL document CHEMBL4828755, “A sulfonyl fluoride derivative inhibits EGFRL858R/T790M/C797S by covalent modification of the catalytic lysine” (Eur J Med Chem, 2021).
